For 92 compounds, inhibition results are on record in PubChem BioAssay AID1885 (Broad Institute, 2009).

Hit rate of the full screen: of about 300,000 compounds, about 4,400 (1.5%) were called active. What follows is part of a selection rich in actives, with near analogues and random picks from the rest. A number with no mark means an inactive call.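 The calls were made as follows: active = mean inhibition across valid replicates above about 55% (limit read from the data); inconclusive = mean below that limit but half or more replicates reach it; inactive = mean below it, under half of replicates reach it.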

A short description of this experiment: inhibitors of intracellular T. cruzi growth, primary screen, luminescence, NIH3T3 host cells (AID 1885).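 Also: signal also drops with host cell toxicity which is not excluded here; 0% = plate median of DMSO wells and 100% = zero luminescence signal; higher percent means less beta-gal luminescence so fewer parasites.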 Particulars: T. cruzi beta-gal in NIH3T3, luminescence, 90 h; stronger effect = higher value; concentration not given here. The method, boiled down:
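System: mouse NIH/3T3 fibroblasts infected with β-gal-expressing T. cruzi Tulahuen C4 / Input: NIH/3T3 cells, 5,000 per well / Buffer or medium: Low-serum DMEM with 2% FBS / Probe or stimulus: 5000 reporter trypomastigotes per well / Schedule: ≥90 h infection period, 3 h prior cell attachment / Measured by: GalScreen luminescence, 60 min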
The term inhibition denotes the drop in the measured response relative to a control, in per cent. On to `COC(=O)C1(C)NC(c2ccc(F)cc2)C2C(=O)N(c3ccccc3)C(=O)C21` (configuration not stated), for which the inhibition is -17.7%.

Consider `COC(=O)[C@]1(C)N[C@H](c2ccc(-c3ccc(Cl)c(Cl)c3)cc2)[C@@H]2C(=O)N(C)C(=O)[C@@H]21`, for which the inhibition was -12.4%.

Regarding `Cc1cc(/C=N/NC(=O)c2cccnc2)c(C)n1CC(C)C`, the inhibition was -5.46%.

In the case of `O=C(NCc1ccc(Cl)cc1)C(=O)NCC1CCCN1S(=O)(=O)c1cccs1` (configuration not stated), the inhibition was 12.8%. In the case of `CCN(CC)CCN(C(=O)c1ccc(S(=O)(=O)N2CCOCC2)cc1)c1nc2cc3c(cc2s1)OCCO3`, the inhibition was 50.5%. Regarding `Cn1c(=O)c(=O)n(C)c2cc(S(=O)(=O)NCCN3CCN(c4ccccc4F)CC3)ccc21`, the inhibition was 56% (active). Regarding `Cc1ccccc1NC(=O)NCC1CCN(Cc2cccc(Cl)c2)CC1`, the inhibition is 57.5% (active). Take `Cc1ccc(S(=O)(=O)CCC(=O)Nc2nnc(CC(C)C)s2)cc1`: the inhibition was -32%. Take `CCc1c(C)nc(SCC(=O)NC2CCCC2)[nH]c1=O`: the inhibition was -9.04%. Take `COc1ccccc1NC(=O)CN1CCN(S(=O)(=O)c2ccc(Br)cc2)CC1`: the inhibition was 8.31%. For `COc1ccccc1C1=Nc2cccc3cccc(c23)N1`, the inhibition is 55% (active). As for `COc1ccc(C(=O)NCC(=O)N/N=C/c2ccc([N+](=O)[O-])s2)cc1OC`, the inhibition was 64.6% (active).

On to `Cc1cc2nc3n(c2cc1C)CC1CC(C(=O)NCCC(C)C)N(C)C31` (configuration not stated), for which the inhibition is -2.62%.

`CC(C)(C)SCCNC(=O)c1cccc([N+](=O)[O-])c1`: the inhibition was -5.13%.

`COc1ccc(-c2cc(C(F)(F)F)nc(S(C)(=O)=O)n2)cc1OC`: the inhibition was 60.3% (active). `OCC(O)CN(c1ccccc1)c1ccccc1` (configuration not stated): the inhibition is -11.6%. Regarding `CC(=O)Nc1ccc(NC(=O)CSC2=NS(=O)(=O)c3ccccc3N2)cc1`, the inhibition is 0.486%. Next, `Fc1ccc2c(c1)C(c1cccnc1)=NNC(c1cccs1)=N2`: -7.53%; `O=C(c1cc(C(=O)N2CCN(c3ccc(F)cc3)CC2)cc([N+](=O)[O-])c1)N1CCN(c2ccc(F)cc2)CC1`: 45.8%; `Cc1ccc(S(=O)(=O)NCCC(=O)NNC(=O)C2COc3ccccc3O2)cc1` (configuration not stated): 1.4%. As for `CCOc1ccc(NC(=O)CCC(=O)N/N=C/c2ccc([N+](=O)[O-])s2)cc1`, the inhibition is 50.6%. In the case of `Cc1ccc(-c2nn(-c3ccccc3)cc2C(=O)NCCCN2CCCC2=O)cc1`, the inhibition is -2.8%. As for `O=C(OCC(=O)N1CCCC1=O)c1cc(S(=O)(=O)N2CCOCC2)ccc1Cl`, the inhibition is -8.41%. Next, `C/C(=N\NC(=O)c1ccccc1F)c1ccccn1`: 23.5%; `O=C(Cn1cnc2c(cnn2-c2ccccc2)c1=O)NCc1ccccc1`: -38.8%; `COc1cccc2sc(N(CCCN(C)C)C(=O)CCS(=O)(=O)c3ccccc3)nc12`: -2.98%.

Regarding `CC(C)c1ccc(NC(=S)NNc2ccc(Cl)c(C(=O)O)c2)cc1`, the inhibition is 14.4%. Take `O=C(NCCC1CCCCN1S(=O)(=O)c1ccccc1)C(=O)NCC1CCCO1` (configuration not stated): the inhibition was -5.32%.

As to `CCCNC(=O)CCc1c(C)nc2c(c(C)nn2-c2ccc(C)cc2)c1C`, the inhibition was 63.7% (active). To `COc1ccc(C(=O)NCC(=O)N/N=C/c2ccc([N+](=O)[O-])o2)cc1OC` belongs -11%.

Turning to `COc1ccc(Cl)cc1NC(=O)CN(C)C(=O)c1cc2ccccc2cc1OC`, the inhibition is 12.8%.

Turning to `CC(C)(C)S(=O)(=O)c1ccccc1-c1noc(-c2ccccc2)c1C(N)=O`, the inhibition is -8.06%.

As to `CN(C)C(CNC(=O)c1cccc(S(=O)(=O)Nc2ccc(Br)cc2)c1)c1ccco1` (configuration not stated), the inhibition was 20.3%. As for `O=C(NC(=S)N1CCCCC1c1cccnc1)c1ccccc1` (configuration not stated), the inhibition was 46.1%.

With `c1ccc(Cc2ccc(OCCn3ccnc3)cc2)cc1`, the inhibition was 28.2%. Next, `O=C(NCC(c1cccs1)N1CCOCC1)c1cc(Cl)ccc1[N+](=O)[O-]` (configuration not stated): -4.39%; `Cc1cc(Nc2cc(N3CCN(C)CC3)nc(Sc3ccc(NC(=O)C4CC4)cc3)n2)n[nH]1`: 26.9%. For the compound `CC(=O)N(CCCN(C)C)c1nc2ccc(C)cc2s1`, the inhibition was 57.7% (active). To `N=c1c2c(-c3ccccc3)c(-c3ccccc3)n(Cc3ccccc3)c2ncn1CCCO` belongs 70.5% (active); to `NS(=O)(=O)c1cccc(NC(=O)CN2CCCc3ccccc32)c1`, -16.2%. Turning to `CCOC(=O)CNc1nc(Cl)nc(Nc2ccc(OC)cc2OC)n1`, the inhibition is -0.745%.

`Brc1ccc(OCCn2ccnc2)cc1`: the inhibition is 68.5% (active). Next, `O=C(Nc1ccccc1Cl)N1CCN(c2ccc3nncn3n2)CC1`: -2.95%. Regarding `CN(C)CCCN(C(=O)c1ccc(S(=O)(=O)N2CCCCCC2)cc1)c1nc2ccc(Br)cc2s1`, the inhibition was 23.2%. For the compound `COc1ccc(CN2CCCC(C(=O)N3CCCCC3)C2)cc1` (configuration not stated), the inhibition was 27.2%. Take `Cc1c(C)n(Cc2ccc(Cl)cc2)c2ccc(C(=O)NCCCN3CCOCC3)cc12`: the inhibition is 12.7%. As to `Cc1n[nH]c(=O)c2c(NC(=O)COC(=O)c3ncc(Cl)c(Cl)c3Cl)oc(C)c12`, the inhibition was -10.3%.

Consider `O=C(CSc1nc2[nH]ncc2c(=O)[nH]1)Nc1ccc(F)cc1`, for which the inhibition is -0.401%. To `CCCCCC(=O)N1CCN(S(=O)(=O)c2ccc3c(c2)OCCCO3)CC1` belongs -5.19%; to `CCn1c(/C=C/c2ccc([N+](=O)[O-])o2)nc2ccccc2c1=O`, 85.9% (active); to `CCC(=O)/C(=C(/O)c1ccccc1)c1nc2ccccc2[nH]1`, 3.53%. For the compound `CC(C)Cn1c(N)c(C(=O)NCc2cccs2)c2nc3ccccc3nc21`, the inhibition was 59.8% (active). Next, `C=CCn1c(SCCOc2ccc(OC)cc2)nnc1C(NC(=O)c1ccc(OC)cc1)C(C)C` (configuration not stated): 4.8%; `O=C(/C(=C/c1cccc(Cl)c1)c1nc2ccccc2[nH]1)c1ccccc1`: 68.4% (active); `C/[N+]([O-])=C\c1ccc([N+](=O)[O-])o1`: 67% (active). `COCCCNC(=O)/C=C/c1ccc(OCc2c(F)cccc2Cl)cc1`: the inhibition is 19%. Next, `CCc1nc(NCCO)c(C#N)c2c1CCCC2`: -15%. For the compound `COCCn1nnnc1C(c1cc2ccc(OC)cc2[nH]c1=O)N1CCc2ccccc2C1` (configuration not stated), the inhibition is -9.17%. Next, `O=C(NCC(c1ccco1)N1CCc2ccccc21)c1cccc(F)c1` (configuration not stated): -6.59%. Next, `O=C(NCc1ccccc1)C1=C[C@@H](c2ccc(C(F)(F)F)cc2)C[C@@H](OCc2ccc(CO)cc2)O1`: 63% (active); `O=C1CSC(c2ccccc2)N1c1nc(-c2ccc(Cl)cc2Cl)cs1` (configuration not stated): 28.7%. For `COCCCn1c(SCC(=O)Nc2oc(C)c3c(C)n[nH]c(=O)c23)nc2sc3c(c2c1=O)CCC3`, the inhibition is 2.14%. Next, `CC1(C)Cc2c(C#N)c(SCc3nc4ccccc4[nH]3)nc(N3CCOCC3)c2CO1`: 23.1%; `Cc1cc(C)c2nc3nc(C)cc(C)c3c(N)c2c1`: 58.9% (active); `CCNC(=O)COC(=O)CCNC(=O)c1cccc(C)c1`: 8.59%. Take `COC(=O)c1c(-c2ccsc2)oc2ccc(-c3cc(OC)c(OC)c(OC)c3)cc12`: the inhibition is 34%. For the compound `CCN1CCN(C(c2cccnc2)c2cc(Cl)c3cccnc3c2O)CC1` (configuration not stated), the inhibition is 57.7% (active).

Take `CCS(=O)(=O)c1ccc(C(=O)NC)c(Cl)c1Cl`: the inhibition is -1.91%. `CN(C)c1nc(Nc2ccc(Cl)c(Cl)c2)nc(N(C)C)n1`: the inhibition was 9.61%. Next, `CCN(Cc1ccccc1)S(=O)(=O)c1cc2c3c(c1)CCN3C(=O)CC2`: -1.06%; `O=C(O)c1ccccc1NC(=O)c1ccccc1-c1ccccc1C(=O)O`: -1.15%. Regarding `O=C(Cc1ccc(S(=O)(=O)N2CCOCC2)s1)NCCOc1ccccc1F`, the inhibition is 5.5%. Take `COC(=O)c1ccccc1NC(=S)NC(=O)c1ccccc1F`: the inhibition was -19.3%. `O=C(Nc1ncc([N+](=O)[O-])s1)C1COc2ccccc2O1` (configuration not stated): the inhibition was -1.76%. Next, `Cc1ccc(NC(=O)c2cnc(SCC(=O)NCC3CCCO3)n(C)c2=O)cc1` (configuration not stated): -7.14%.

On to `NC(=O)c1ccccc1NC(=O)c1ccccc1F`, for which the inhibition was -8.84%. In the case of `Cc1cc2c(C)nc(N/N=C/c3ccccc3)nc2o1`, the inhibition was 22.4%. To `Cc1nc2ccccc2n1CC(=O)N/N=C/c1cccnc1` belongs -15.1%. With `S=C(NCc1ccc(Cl)cc1)NC12CC3CC(CC(C3)C1)C2`, the inhibition was 57.1% (active).

In the case of `Cn1c(CCN2CCCC2)nc2cc(NS(=O)(=O)c3ccccc3)ccc21`, the inhibition is 9.31%. To `CN1CCc2nc(SC(C(=O)O)c3ccccc3)c(C#N)c(-c3cccs3)c2C1` (configuration not stated) belongs 64.4% (active). Regarding `O=C(/C=C/c1ccc(Cl)c([N+](=O)[O-])c1)c1ccc(O)cc1`, the inhibition is -0.939%. As for `Fc1ccccc1COc1cccc2cccnc12`, the inhibition was -0.777%. For `COc1ccc(-c2c(NC(=O)c3ccco3)oc3ccc(Cl)cc3c2=O)cc1`, the inhibition is -16.1%. To `CCn1nc(C)c(NC(=O)/C=C/c2ccc(OC)c(COc3ccc(Br)cc3)c2)c1C` belongs 68.5% (active); to `Cc1c(NC(=O)CSc2cccc3cccnc23)c(=O)n(-c2ccccc2)n1C`, 67.7% (active).

`Cc1cccc(C(=O)c2cccc(C)c2)c1`: the inhibition was -0.776%.

As to `COc1cccc(-c2nc(CS(=O)(=O)CC(=O)NCCc3ccc(OC)c(OC)c3)c(C)o2)c1`, the inhibition was 21.5%.

Consider `Cc1ccc2nc(N(CCN(C)C)C(=O)C3=COCCO3)sc2c1`, for which the inhibition is 53%.

As to `CN1CCC(=NNC(=O)c2ccc(N(Cc3ccc(Cl)cc3)S(C)(=O)=O)cc2)CC1`, the inhibition was 8.52%. Consider `CCC(C)(C)n1nnnc1C(c1cccs1)N1CCN(c2nc3ccccc3s2)CC1` (configuration not stated), for which the inhibition was 66.6% (active).

On to `NC(=O)Cc1nc2scc(-c3ccc(Cl)cc3)c2c(=O)[nH]1`, for which the inhibition is -9.75%.
